Measurements published in PubChem BioAssay AID588417 (The Scripps Research Institute Molecular Screening Center, 2011).
Calls of active or inactive are those of the source.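 Rule for the calls: active = IC50 at or below 1 µM; inactive = IC50 above 1 µM.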

Biological target: Protein-arginine deiminase type-4 (Homo sapiens) (UniProt Q9UM07)
Assay: PAD4 enzyme inhibition, citrulline production – biochemical, colorimetric substrate assay, assay provider data, 0-15 µM, late-stage follow-up (AID 588417)
Conditions: recombinant PAD4, BAEE substrate, citrulline colorimetric absorbance
In short: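 Material: Recombinant PAD4 protein | Also added: BAEE substrate at 10 mM | Schedule: 15 min pretreatment plus 15 min reaction, 37 °C | Technique: Absorbance at 540 nm after diacetyl monoxime/thiosemicarbazide color development | Read-out basis: IC50 from fractional PAD4 activity, citrulline quantified via standard curve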

Protein-arginine deiminase type-4 (Homo sapiens), sequence (Q9UM07 whole entry, looked up): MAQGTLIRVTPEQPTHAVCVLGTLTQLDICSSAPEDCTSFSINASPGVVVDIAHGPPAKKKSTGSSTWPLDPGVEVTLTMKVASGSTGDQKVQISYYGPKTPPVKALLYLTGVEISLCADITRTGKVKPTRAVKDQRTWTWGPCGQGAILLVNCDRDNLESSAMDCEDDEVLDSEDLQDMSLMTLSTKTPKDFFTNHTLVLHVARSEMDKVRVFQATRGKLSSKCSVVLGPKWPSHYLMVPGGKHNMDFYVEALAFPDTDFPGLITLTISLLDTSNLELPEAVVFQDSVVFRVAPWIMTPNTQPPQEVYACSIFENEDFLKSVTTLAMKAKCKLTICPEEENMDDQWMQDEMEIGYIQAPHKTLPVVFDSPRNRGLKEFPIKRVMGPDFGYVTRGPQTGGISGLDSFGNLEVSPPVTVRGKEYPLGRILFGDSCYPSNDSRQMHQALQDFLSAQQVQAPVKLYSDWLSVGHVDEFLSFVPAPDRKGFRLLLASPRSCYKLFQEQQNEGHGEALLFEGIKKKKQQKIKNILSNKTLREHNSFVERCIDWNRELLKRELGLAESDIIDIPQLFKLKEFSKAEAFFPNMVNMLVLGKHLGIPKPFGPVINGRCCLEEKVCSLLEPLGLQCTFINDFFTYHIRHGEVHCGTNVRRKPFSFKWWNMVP

COC1=C(Br)C(=O)c2nc(-c3ccccn3)ccc2C1=O
IC50: inactive
